Experimental data published in ChEMBL document CHEMBL2163306, “Synthesis of new chiral xanthone derivatives acting as nerve conduction blockers in the rat sciatic nerve” (Eur J Med Chem, 2012).
Active and inactive are the calls of the source. The rule behind the calls is not given here.

Key:
[1] = Toxicity in isolated Wistar rat sciatic nerve assessed as axonal damage by LDH assay; type: tissue-based; details: ex_vivo
Method in brief: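 Neuronal damage in isolated Wistar rat sciatic nerve bundles was gauged from LDH activity leaked into the incubation medium over time, following the Bergmeyer method.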

Sciatic nerve [2] = test: Inhibition of amplitude of compound action potential in isolated Wistar rat sciatic nerve after 15 mins by electrophysiology assay; type: functional, tissue-based
Method in brief: (§1)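 Sciatic nerve bundles 3–4 cm long came from adult Wistar rats (200–400 g). Drugs in Tyrode's solution were applied cumulatively (0.100–3.00 µM) at 1 mL/min flow, with at least 15 min contact each. Blockade was taken as percentage decrement in compound action potential amplitude versus control. Solvent was at most 0.05% v/v.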

Erythrocyte [3] = test: Antihemolytic activity against hypotonic hemolysis in Wistar rat erythrocytes at 0.3 to 1 uM after 10 mins; type: functional, cell-based
Method in brief: (§2)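 Blood was taken by puncture from urethane-anaesthetized (1.2 g/kg) Wistar rats and heparinised. After centrifugation, plasma and leukocyte layer were removed and cells were resuspended in 154 mM NaCl/10 mM phosphate buffer pH 7.0. The suspension was added to drug dilutions in hypotonic NaCl/phosphate buffer pH 7.0 (NaCl 63–67 mM for 50% haemolysis) and held 10 min at room temperature. It was then spun, and supernatant haemoglobin was read at 540 nm. Run in duplicate; expressed as relative haemolysis.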

[4] = Antihemolytic activity against hypotonic hemolysis in Wistar rat erythrocytes at 100 uM after 10 mins relative to control; type: functional, Erythrocyte; method in brief: as §2
Erythrocyte [5] = test: Antihemolytic activity against hypotonic hemolysis in Wistar rat erythrocytes at 0.1 to 30 uM after 10 mins; type: functional, cell-based; method in brief: as §2
Erythrocyte [6] = test: Antihemolytic activity against hypotonic hemolysis in Wistar rat erythrocytes at 0.1 to 100 uM after 10 mins; type: functional, cell-based; method in brief: as §2
Sciatic nerve [7] = test: Inhibition of amplitude of compound action potential in isolated Wistar rat sciatic nerve at 0.1 to 3 uM after 15 mins by electrophysiology assay; type: functional, tissue-based; method in brief: as §1
Erythrocyte [8] = test: Antihemolytic activity against hypotonic hemolysis in Wistar rat erythrocytes at 0.1 to 1 uM after 10 mins; type: functional, cell-based; method in brief: as §2
Erythrocyte [9] = test: Antihemolytic activity against hypotonic hemolysis in Wistar rat erythrocytes at 100 uM after 10 mins relative to sucrase; type: functional, cell-based; method in brief: as §2
Erythrocyte [10] = test: Antihemolytic activity against hypotonic hemolysis in Wistar rat erythrocytes after 10 mins; type: functional, cell-based; method in brief: as §2

Structure (SMILES) | Activity [1] | inhibition (Sciatic nerve [2]) | Activity (Erythrocyte [3]) | Ratio [4] | inhibition (Sciatic nerve [7]) | further results
COc1ccc2c(=O)c3cc(C(=O)N[C@H](CO)CC(C)C)ccc3oc2c1 | Non-toxic | Dose-dependent effect | Active |  |  | 
O=c1c2ccccc2oc2ccccc12 [XANTHONE] |  |  |  | 0.686 |  | Activity (Erythrocyte [5]): inactive
OC[C@H]1O[C@@](CO)(O[C@H]2O[C@H](CO)[C@@H](O)[C@H](O)[C@H]2O)[C@@H](O)[C@@H]1O |  |  |  |  | inactive | Activity (Erythrocyte [6]): Active
COc1ccc2c(=O)c3cc(C(=O)N[C@H](CO)C(C)C)ccc3oc2c1 | Non-toxic | Dose-dependent effect |  |  |  | Activity (Erythrocyte [8]): Active; Activity (Erythrocyte [9]): Active
COc1ccc2c(=O)c3cc(C(=O)N[C@@H](C)c4ccc(C)cc4)ccc3oc2c1 | Non-toxic | Dose-dependent effect | Active | 0.967 |  | 
CCCCOc1cc(C(=O)NCCN(CC)CC)c2ccccc2n1 [DIBUCAINE] |  |  |  | 0.421 | Active | Activity (Erythrocyte [10]): Dose-dependent effect
